Assay results pooled from the literature.
Compare with care: the assays were run in different laboratories.
ALK: ALK tyrosine kinase receptor (ALK, Homo sapiens, UniProt Q9UM73)
ALK C1156Y: ALK tyrosine kinase receptor (ALK, Homo sapiens, UniProt Q9UM73, C1156Y)
ALK L1196M: ALK tyrosine kinase receptor (ALK, Homo sapiens, UniProt Q9UM73, L1196M)

F[C@@H]1CCN(c2nccc(-c3cnn4ncccc34)n2)C1 — remaining binding (ALK; binding; 1 µM): 100%
O=C(NCC1CCOCC1)c1n[nH]cc1NC(=O)c1c(F)cccc1F — remaining binding (ALK; binding; competition with immobilised ligand; 1 µM): 93%
C[C@@H](c1ccc(-n2cnc3c(N)ncnc32)cc1)N1CCc2nn(C)c(Cc3ccccc3)c2C1=O — remaining binding (ALK C1156Y; binding; competition with immobilised ligand; 0.1 µM): 57%
Cc1c(NC(=O)c2cc(C(N)=O)nc3cc(F)ccc23)c(C(F)(F)F)nn1Cc1ccc(C(C)(C)C)cc1 — remaining binding (ALK; cell-free assay; competition with immobilised ligand; 1 µM): 96%
O=C(NCCCN1CCOCC1)c1ccc(Nc2nccc(-c3cc4ccccc4s3)n2)cc1 — remaining binding (ALK L1196M; binding; competition with immobilised ligand; 1 µM): 100%
Cc1cnn2ncc(-c3ccnc(N(C)C)n3)c2c1 — remaining binding (ALK; binding; 1 µM): 92%
CC(=O)N1CCC(c2ccc(C(=O)NC3=NCCN3)cc2C(F)(F)F)CC1 — remaining binding (ALK C1156Y; cell-free assay; competition with immobilised ligand; 1 µM): 100%
N[C@@H]1CCN(c2nccc(-c3cnn4ncccc34)n2)C1 — remaining binding (ALK; binding; 1 µM): 97%
COc1ncc2cc3ccccc3nc2c1C#N — remaining binding (ALK L1196M; cell-free assay; competition with immobilised ligand; 5 µM): 94%
O=C(NCCCN1CCOCC1)c1ccc(Nc2ncc(Cl)c(-c3ccc(Cl)s3)n2)cc1 — remaining binding (ALK L1196M; binding; competition with immobilised ligand; 1 µM): 90%
CCS(=O)(=O)c1cc2cc(C[C@](O)(CC(C)(C)c3ccc(F)cc3C(N)=O)C(F)(F)F)[nH]c2cn1 — remaining binding (ALK C1156Y; cell-free assay; competition with immobilised ligand; 1 µM): 96%
CN(C)c1nccc(-c2cnc3ncccn23)n1 — remaining binding (ALK; binding; 1 µM): 73%
COc1cnc(Nc2cccc(S(N)(=O)=O)c2)nc1N1CCN(c2ccccc2)CC1 — remaining binding (ALK L1196M; binding; competition with immobilised ligand; 1 µM): 100%
CCC(=O)N[C@@H]1CC[C@H](C(=O)N(C)c2ccc(-c3nc4ccccc4o3)cc2)C1 — remaining binding (ALK; cell-free assay; competition with immobilised ligand; 1 µM): 99%
C[C@@H]1CCN(c2nccc(-c3cnn4ncccc34)n2)C1 — remaining binding (ALK L1196M; binding; 1 µM): 100%
Cc1noc([C@H]2C[C@@H](c3ccc(C(F)(F)F)cc3)CN(C(=O)N3CCS(=O)(=O)C3)C2)n1 — remaining binding (ALK; cell-free assay; competition with immobilised ligand; 1 µM): 100%
Cc1cnc(Nc2ccc(C(=O)N3CCC(N4CCCC4)CC3)cc2)nc1-c1cc2ccccc2s1 — remaining binding (ALK C1156Y; binding; competition with immobilised ligand; 1 µM): 34%
CN(C)c1nccc(-c2cnn3ncccc23)n1 — remaining binding (ALK L1196M; binding; 1 µM): 100%
